# In ChEMBL document CHEMBL1667815, “Pharmacophore models based studies on the affinity and selectivity toward 5-HT1A with reference to α1-adrenergic receptors among arylpiperazine derivatives of phenytoin” (Bioorg Med Chem, 2011):
# Legend:
# [1] = biological target: T1, 5-hydroxytryptamine receptor 1A (Rattus norvegicus) (UniProt P19327); assay: Displacement of [3H]-8-OH-DPAT from 5-HT1A receptor in rat hippocampal membranes by liquid scintillation counting; format: cell membranes; conditions: Hippocampus, Membrane
# T1 sequence (whole entry): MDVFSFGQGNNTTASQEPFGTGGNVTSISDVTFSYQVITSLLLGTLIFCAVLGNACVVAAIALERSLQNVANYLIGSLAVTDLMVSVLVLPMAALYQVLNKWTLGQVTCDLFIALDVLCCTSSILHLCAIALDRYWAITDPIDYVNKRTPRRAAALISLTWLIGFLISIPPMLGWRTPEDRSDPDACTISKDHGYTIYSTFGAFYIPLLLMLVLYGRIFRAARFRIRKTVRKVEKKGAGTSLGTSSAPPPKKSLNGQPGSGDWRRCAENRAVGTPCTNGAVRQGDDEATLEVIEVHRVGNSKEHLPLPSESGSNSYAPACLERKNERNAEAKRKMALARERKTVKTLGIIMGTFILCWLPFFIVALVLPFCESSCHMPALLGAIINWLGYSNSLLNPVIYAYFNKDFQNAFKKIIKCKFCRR
# Procedure, shortened: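 Native 5-HT1A sites in rat hippocampal membranes, labelled with [3H]-8-OH-DPAT (170.2 Ci/mmol). Each compound was tested at two concentrations (0.1 and 1), each in triplicate. Bound radioactivity was counted by liquid scintillation. Ks values were estimated from three independent binding experiments and reproduced within 20%.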
# [2] = biological target: T2, Adrenergic receptor alpha-1 (Rattus norvegicus, UniProt P15823+P23944+P43140); assay: Displacement of [3H]-prazosin from alpha1-adrenergic receptor in rat cerebral cortex membranes after 30 mins by scintillation counting; format: cell membranes, Membrane
# T2 sequence (P15823 whole entry): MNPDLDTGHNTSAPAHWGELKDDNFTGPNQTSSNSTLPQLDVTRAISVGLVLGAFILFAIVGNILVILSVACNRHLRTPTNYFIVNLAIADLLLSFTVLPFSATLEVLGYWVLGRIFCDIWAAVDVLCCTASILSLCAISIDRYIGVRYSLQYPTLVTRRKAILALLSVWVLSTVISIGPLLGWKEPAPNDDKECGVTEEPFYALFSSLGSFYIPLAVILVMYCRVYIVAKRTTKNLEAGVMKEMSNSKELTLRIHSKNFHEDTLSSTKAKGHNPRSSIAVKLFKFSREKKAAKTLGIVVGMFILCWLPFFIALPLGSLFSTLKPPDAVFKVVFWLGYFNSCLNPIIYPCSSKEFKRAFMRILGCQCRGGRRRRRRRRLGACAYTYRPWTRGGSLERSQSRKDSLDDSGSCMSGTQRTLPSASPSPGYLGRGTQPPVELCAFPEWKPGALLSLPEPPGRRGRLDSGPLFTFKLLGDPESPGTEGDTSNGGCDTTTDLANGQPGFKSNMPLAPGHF
# T2 sequence (P23944 whole entry): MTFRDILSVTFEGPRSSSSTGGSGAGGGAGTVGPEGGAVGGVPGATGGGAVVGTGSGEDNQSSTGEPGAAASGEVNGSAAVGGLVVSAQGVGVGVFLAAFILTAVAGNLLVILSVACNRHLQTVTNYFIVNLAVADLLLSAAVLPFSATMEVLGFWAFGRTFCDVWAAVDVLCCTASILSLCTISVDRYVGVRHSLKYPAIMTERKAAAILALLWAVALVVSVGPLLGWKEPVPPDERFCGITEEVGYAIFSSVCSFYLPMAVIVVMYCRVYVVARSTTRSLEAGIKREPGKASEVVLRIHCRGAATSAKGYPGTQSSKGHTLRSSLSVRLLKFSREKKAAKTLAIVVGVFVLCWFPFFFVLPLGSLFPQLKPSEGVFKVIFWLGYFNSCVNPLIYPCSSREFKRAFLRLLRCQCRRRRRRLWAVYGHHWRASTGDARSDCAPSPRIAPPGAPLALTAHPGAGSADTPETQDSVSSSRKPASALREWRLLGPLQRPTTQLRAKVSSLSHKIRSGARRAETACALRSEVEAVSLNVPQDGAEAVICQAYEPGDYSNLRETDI
# T2 sequence (P43140 whole entry): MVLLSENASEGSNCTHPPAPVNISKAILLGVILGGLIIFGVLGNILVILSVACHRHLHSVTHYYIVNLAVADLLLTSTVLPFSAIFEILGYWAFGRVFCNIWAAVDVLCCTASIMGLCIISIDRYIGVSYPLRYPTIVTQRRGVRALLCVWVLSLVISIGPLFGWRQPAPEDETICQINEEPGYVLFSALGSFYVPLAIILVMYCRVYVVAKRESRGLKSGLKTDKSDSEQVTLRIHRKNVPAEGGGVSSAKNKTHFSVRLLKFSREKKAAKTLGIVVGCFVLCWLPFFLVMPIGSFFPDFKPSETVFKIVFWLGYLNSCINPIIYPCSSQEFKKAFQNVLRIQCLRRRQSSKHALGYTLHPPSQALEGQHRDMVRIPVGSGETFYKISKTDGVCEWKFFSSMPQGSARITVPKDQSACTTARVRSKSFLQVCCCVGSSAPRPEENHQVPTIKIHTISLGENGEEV
# Rattus norvegicus = species on record: Rattus norvegicus; assay: Selectivity ratio of Ki for alpha1-adrenergic receptor in rat cerebral cortex membranes to Ki for 5-HT1A receptor in rat hippocampal membranes; format: cell membranes; conditions: Membrane
# [3] = biological target: Adrenergic receptor alpha-1 (Rattus norvegicus) (UniProt P15823+P23944+P43140); conditions: Wistar, Thoracic aorta
SMILES,Ks [1] [nM],Ki [2] [µM],Ratio (Rattus norvegicus),pKb [3]
COc1ccccc1N1CCN(CC(O)CN2C(=O)N(CC(=O)O)C(=O)C2(c2ccccc2)c2ccccc2)CC1.Cl (racemic),575,4.8,8.35,
CCN1C(=O)N(CC(O)CN2CCN(c3ccccc3)CC2)C(c2ccccc2)(c2ccccc2)C1=O (racemic),610,,,
CCOc1ccccc1N1CCN(CC(O)CN2C(=O)NC(=O)C2(c2ccccc2)c2ccccc2)CC1 (racemic),83,,,7.44
COc1ccccc1N1CCN(CC(O)CN2C(=O)N(C)C(=O)C2(c2ccccc2)c2ccccc2)CC1 (racemic),22,,,
COc1ccccc1N1CCN(CC(O)CN2C(=O)NC(=O)C2(c2ccccc2)c2ccccc2)CC1 (racemic),95,,,
O=C1NC(=O)C(c2ccccc2)(c2ccccc2)N1CC(O)CN1CCN(c2ccccc2)CC1 (racemic),573,,,

# Results, then the molecule that gave them:
Ks [1] [nM],Ki [2] [µM],Ratio (Rattus norvegicus),pKb [3],SMILES
30,,4.52,,CCOC(=O)C(C)N1C(=O)N(CC(O)CN2CCN(c3ccccc3OC)CC2)C(c2ccccc2)(c2ccccc2)C1=O (racemic)
88,,,,CCOC(=O)CN1C(=O)N(CC(O)CN2CCN(c3ccccc3OC)CC2)C(c2ccccc2)(c2ccccc2)C1=O (racemic)
38,,,,CCOc1ccccc1N1CCN(CC(CN2C(=O)N(C)C(=O)C2(c2ccccc2)c2ccccc2)OC(C)=O)CC1 (racemic)
28,,,,CCOc1ccccc1N1CCN(CC(O)CN2C(=O)N(C(C)C(=O)OC)C(=O)C2(c2ccccc2)c2ccccc2)CC1 (racemic)
7,,17.4,,CCOc1ccccc1N1CCN(CC(O)CN2C(=O)N(C)C(=O)C2(c2ccccc2)c2ccccc2)CC1 (racemic)
37,,,,CCOc1ccccc1N1CCN(CC(O)CN2C(=O)N(CC(=O)OC)C(=O)C2(c2ccccc2)c2ccccc2)CC1 (racemic)
104,,1,,COC(=O)C(C)N1C(=O)N(CC(O)CN2CCN(c3ccccc3OC)CC2)C(c2ccccc2)(c2ccccc2)C1=O (racemic)
86,,2.29,,COC(=O)CN1C(=O)N(CC(O)CN2CCN(c3ccccc3OC)CC2)C(c2ccccc2)(c2ccccc2)C1=O (racemic)
